The source of these data is ChEMBL document CHEMBL1136765, “1,3-dioxolane-based ligands as a novel class of alpha1-adrenoceptor antagonists” (J Med Chem, 2003).

Assay [1] is described as follows: Selectivity over human alpha-1d/alpha-1b receptor.
Assay [2] has as its target T1, Alpha-1B adrenergic receptor (Homo sapiens, UniProt P35368).
T1 sequence (P35368 whole entry): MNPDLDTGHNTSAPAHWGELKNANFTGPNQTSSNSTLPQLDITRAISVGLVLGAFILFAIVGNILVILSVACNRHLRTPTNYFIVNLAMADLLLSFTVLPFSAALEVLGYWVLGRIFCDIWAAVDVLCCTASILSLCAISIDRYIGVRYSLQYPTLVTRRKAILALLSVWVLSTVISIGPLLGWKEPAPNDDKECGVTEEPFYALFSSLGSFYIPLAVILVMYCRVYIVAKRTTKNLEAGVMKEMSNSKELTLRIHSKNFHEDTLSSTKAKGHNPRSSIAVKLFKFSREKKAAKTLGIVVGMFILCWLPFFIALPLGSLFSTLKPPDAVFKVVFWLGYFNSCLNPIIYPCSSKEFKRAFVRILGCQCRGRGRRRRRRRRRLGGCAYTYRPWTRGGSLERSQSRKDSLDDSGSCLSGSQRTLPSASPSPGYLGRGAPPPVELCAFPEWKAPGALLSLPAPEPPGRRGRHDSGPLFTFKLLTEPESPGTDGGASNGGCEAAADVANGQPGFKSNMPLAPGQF
As to the kind of experiment: Affinity constant towards human recombinant Alpha-1B adrenergic receptor using [3H]prazosin (from CHO cells) as radioligand by radioligand binding assay. The class given is cell-based. An outline of the steps:
(§1)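 Membranes of CHO cells stably expressing each cloned human α1 subtype (30 µg protein) incubated with 0.1-0.4 nM [3H]prazosin in 50 mM Tris-HCl pH 7.4, 30 min at 25 °C, with competitor. Nonspecific binding with 10 µM phentolamine. Stopped by ice-cold buffer and filtration on PEI-pretreated filters. IC50 by curve fitting, Ki via Cheng-Prusoff. Mean of two to three experiments in triplicate.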

Assay [3] addresses Alpha adrenergic receptor (1a and 1d) (Homo sapiens) (UniProt P35348+P25100). As to the kind of experiment: Selectivity over human alpha-1d/alpha-1a receptor. The format is protein assay.
The nature of assay [4]: Selectivity given as ratio of pKb value against Alpha-1D receptor to pKb value against Alpha-1B receptor in rat. The class given is functional.
Assay [5] deals with Alpha adrenergic receptor 1A and 1B (Rattus norvegicus) (UniProt P15823+P43140). As to the kind of experiment: Selectivity given as ratio of pKb value against alpha1A receptor to pKb value against alpha-1B receptor in rat. The format is functional.
The target in assay [6] is Alpha adrenergic receptor 1A and 1D (Rattus norvegicus) (UniProt P23944+P43140). As to the kind of experiment: Selectivity given as ratio of pKb value against Alpha-1D receptor to pKb value against alpha1A receptor in rat. The format is functional.
Sequence of Alpha adrenergic receptor 1A and 1D (Rattus norvegicus) (P23944 whole entry, looked up, one chain of several): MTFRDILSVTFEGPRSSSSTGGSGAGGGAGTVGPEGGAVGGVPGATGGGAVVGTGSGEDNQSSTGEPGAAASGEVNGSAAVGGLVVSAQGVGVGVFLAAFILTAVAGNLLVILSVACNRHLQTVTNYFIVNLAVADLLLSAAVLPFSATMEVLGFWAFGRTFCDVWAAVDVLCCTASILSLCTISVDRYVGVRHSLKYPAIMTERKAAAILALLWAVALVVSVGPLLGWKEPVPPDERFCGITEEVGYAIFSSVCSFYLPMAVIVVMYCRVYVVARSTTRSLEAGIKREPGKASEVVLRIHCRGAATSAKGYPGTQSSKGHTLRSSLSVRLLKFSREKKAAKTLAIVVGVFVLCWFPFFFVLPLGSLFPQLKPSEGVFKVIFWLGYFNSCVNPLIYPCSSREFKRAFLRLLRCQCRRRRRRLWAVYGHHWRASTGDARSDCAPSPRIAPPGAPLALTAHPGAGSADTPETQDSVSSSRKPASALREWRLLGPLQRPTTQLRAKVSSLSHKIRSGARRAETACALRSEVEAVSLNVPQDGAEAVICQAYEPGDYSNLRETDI
Assay [7] has as its target T2, Alpha-1D adrenergic receptor (Homo sapiens, UniProt P25100).
T2 sequence (P25100 whole entry): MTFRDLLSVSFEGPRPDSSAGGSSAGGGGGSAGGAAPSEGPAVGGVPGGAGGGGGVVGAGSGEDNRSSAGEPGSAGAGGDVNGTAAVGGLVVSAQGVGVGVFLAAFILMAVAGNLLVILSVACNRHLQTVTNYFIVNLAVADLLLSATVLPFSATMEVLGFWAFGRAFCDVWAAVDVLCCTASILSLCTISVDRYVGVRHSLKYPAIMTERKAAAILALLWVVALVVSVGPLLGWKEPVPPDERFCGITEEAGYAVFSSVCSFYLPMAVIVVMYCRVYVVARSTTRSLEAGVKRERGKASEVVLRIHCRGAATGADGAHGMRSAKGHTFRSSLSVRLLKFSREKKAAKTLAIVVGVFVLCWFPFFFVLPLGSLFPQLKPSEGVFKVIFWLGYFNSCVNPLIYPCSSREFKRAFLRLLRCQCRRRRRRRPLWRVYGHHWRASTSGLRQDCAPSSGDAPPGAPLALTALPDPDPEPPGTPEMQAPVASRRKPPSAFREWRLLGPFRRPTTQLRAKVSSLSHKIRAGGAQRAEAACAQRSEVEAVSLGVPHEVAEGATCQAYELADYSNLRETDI
As to the kind of experiment: Affinity constant towards human recombinant Alpha-1D adrenergic receptor using [3H]prazosin (from CHO cells) as radioligand by radioligand binding assay. The format is cell-based. An outline of the steps:
as §1

Assay [8] concerns the target T3, Alpha-1A adrenergic receptor (Rattus norvegicus) (UniProt P43140).
T3 sequence (whole entry): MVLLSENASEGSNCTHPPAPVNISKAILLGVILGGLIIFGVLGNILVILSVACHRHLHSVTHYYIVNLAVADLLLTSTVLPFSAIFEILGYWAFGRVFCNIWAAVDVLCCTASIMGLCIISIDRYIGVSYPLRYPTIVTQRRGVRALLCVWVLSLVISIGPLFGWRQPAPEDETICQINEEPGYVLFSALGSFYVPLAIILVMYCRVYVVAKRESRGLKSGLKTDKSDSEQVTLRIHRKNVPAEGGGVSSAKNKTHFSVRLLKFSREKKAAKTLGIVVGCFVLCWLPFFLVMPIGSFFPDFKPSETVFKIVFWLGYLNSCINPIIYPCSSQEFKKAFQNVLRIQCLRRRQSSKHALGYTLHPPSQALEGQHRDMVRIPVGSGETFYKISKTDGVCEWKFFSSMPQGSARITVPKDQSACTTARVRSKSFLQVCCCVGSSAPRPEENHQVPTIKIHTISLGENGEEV
As to the kind of experiment: Inhibition of (-)-noradrenaline-induced contraction of rat prostatic vas deferens (alpha1A receptor). The class given is functional. The method in brief: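 Rat prostatic vas deferens portion equilibrated 60 min, washed every 15 min, primed twice with 10 µM noradrenaline, re-equilibrated 60 min; control noradrenaline concentration-response curve, then antagonist 30 min before repeat curve.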

Assay [9] has as its target T4, Alpha-1B adrenergic receptor (Rattus norvegicus) (UniProt P15823).
T4 sequence (whole entry): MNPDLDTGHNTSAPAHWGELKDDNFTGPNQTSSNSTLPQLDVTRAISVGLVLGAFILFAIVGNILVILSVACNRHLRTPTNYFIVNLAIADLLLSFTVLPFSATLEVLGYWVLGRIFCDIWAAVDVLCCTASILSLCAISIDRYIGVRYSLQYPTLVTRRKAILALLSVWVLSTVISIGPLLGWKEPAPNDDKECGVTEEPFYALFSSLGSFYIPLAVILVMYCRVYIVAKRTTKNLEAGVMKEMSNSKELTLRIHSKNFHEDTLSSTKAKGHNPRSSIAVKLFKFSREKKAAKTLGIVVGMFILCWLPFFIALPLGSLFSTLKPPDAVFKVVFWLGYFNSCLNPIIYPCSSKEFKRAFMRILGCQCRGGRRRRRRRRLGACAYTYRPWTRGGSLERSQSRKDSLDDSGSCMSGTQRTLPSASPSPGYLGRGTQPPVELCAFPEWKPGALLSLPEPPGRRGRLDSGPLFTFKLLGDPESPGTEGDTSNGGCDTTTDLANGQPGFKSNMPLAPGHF
As to the kind of experiment: Inhibition of (-)-phenylephrine-induced contraction of rat spleen (Alpha-1B adrenergic receptor ). The format is functional, tissue-based. An outline of the steps: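 Rat spleen strips in buffer containing 4 µM propranolol to block β-adrenoceptors, 1 g resting tension, 2 h equilibration. Isometric cumulative phenylephrine curves at 30 min intervals; first discarded, second control.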

Sequence of Alpha adrenergic receptor (1a and 1d) (Homo sapiens) (P35348 whole entry, looked up, one chain of several): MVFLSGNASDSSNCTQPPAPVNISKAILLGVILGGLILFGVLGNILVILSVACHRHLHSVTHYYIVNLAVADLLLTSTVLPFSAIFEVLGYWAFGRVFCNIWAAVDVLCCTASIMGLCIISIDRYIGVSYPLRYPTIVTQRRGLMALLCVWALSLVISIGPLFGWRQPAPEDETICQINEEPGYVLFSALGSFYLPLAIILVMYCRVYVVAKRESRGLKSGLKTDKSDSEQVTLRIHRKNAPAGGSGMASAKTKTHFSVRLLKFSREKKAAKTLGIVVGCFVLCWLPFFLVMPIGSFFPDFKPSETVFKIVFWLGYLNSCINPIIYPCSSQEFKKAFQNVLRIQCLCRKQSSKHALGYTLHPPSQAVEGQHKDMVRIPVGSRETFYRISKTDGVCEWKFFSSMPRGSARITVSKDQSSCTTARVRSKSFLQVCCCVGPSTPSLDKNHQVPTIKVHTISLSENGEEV

In the case of `COc1ccccc1OCCNCC1COC(c2ccccc2)(c2ccccc2)O1.O=C(O)C(=O)O` (centres undefined), the Selectivity in [1] turned out to be 7; in assay [3], 3; in [4] it was 20; in [5], 1; in [6], 13. Also, the Ki in assay [2] was 45.7 nM; in assay [7], 9.33 nM.

As to `C[N+](C)(CCOc1ccccc1)CC1COC(c2ccccc2)(c2ccccc2)O1.O=C([O-])C(=O)O` (centres undefined), the Selectivity is < 0.02 in assay [1]; < 0.03 in [3]; 4 in assay [4]; < 0.3 in assay [5]; > 15 in [6]. Besides, the values for the inhibitory constant (Ki) in assay [2] and in [7] were 20.4 nM and > 1000 nM, respectively. In addition, the figures for the negative-log Kb (pKb) in assay [8] and in [9] were < 5 and 5.6, respectively.

On to `CN(CCOc1ccccc1)CC1COC(c2ccccc2)(c2ccccc2)O1.O=C(O)C(=O)O` (centres undefined), for which the Selectivity is < 0.3 in [1]; < 0.9 in assay [3]; 6 in [4]; 0.6 in assay [5]; 10 in assay [6]. Besides, the Ki in assay [2] was 257 nM; in assay [7], > 1000 nM. In addition, the pKb in [8] worked out at 5.06; in assay [9], 5.31.

As to `O=C(O)C(=O)O.c1ccc(OCCNCC2COC(c3ccccc3)(c3ccccc3)O2)cc1` (centres undefined), the Selectivity in [1] was determined as 6; in [3] it was 3; in assay [4], 324; in [5], 2; in assay [6] it was 162. Besides, the results for the Ki in assay [2] and in assay [7] were 63.1 nM and 11.5 nM, respectively. For the same compound, the results for the pKb in assay [8] and in [9] were 6.16 and 5.86, respectively.
